Efflux pump mplx: inhibitors of Candida efflux pumps in yeast, primary screen, S. cerevisiae, Nile Red, multiplex. S. cerevisiae Candida pump triplex. inhibition, % at 10 µM. 330,000 compounds, 0.44% hits;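 active = plate passing quality check with inhibition over a set limit, or well fluorescence over plate mean plus 4 SD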;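 note: Nile Red retained in pooled yeast measured as flow cytometry median fluorescence; higher means more Nile Red kept so more efflux inhibition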
MC4R barr agon: MC4R agonists recruiting beta-arrestin, primary screen, cell-based, luminescence, agonist arm of biased-ligand search. Melanocortin receptor 4 (Homo sapiens), P32245. U2OS MC4R beta-arrestin complementation; percent of melanotan II response, DMSO zero. activation, % at 8.9 µM. 360,000 compounds, 0.98% hits;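 active = activation above a per-plate cutoff, the mean activation of sample wells on that plate plus 3 SD, cut at about 8% in these data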
Target sequence (P32245 whole entry, looked up): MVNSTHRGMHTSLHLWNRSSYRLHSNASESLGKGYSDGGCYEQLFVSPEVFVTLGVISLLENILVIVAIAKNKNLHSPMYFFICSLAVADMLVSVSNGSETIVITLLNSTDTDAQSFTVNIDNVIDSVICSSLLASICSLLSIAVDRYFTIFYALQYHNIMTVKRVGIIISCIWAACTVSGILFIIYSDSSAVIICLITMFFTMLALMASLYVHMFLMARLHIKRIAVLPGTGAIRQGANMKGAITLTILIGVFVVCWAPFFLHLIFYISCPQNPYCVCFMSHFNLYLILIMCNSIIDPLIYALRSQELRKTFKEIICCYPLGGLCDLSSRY
H9c2 TAG inh: inhibitors of triacylglycerol accumulation, primary screen, cell-based, uHTS, fluorescence, H9c2 | H9c2 cells, Nile Red lipid (TAG) fluorescence; cells loaded with 200 µM oleic acid | inhibition, % at 12.5 µM | 230,000 compounds, 0.66% hits;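 active = pattern-corrected inhibition of lipid staining of at least 50% with the nuclear-stain viability signal not falling by more than 50%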
GalR3 antagonist: GalR3 antagonists in HEK293 cells, primary screen, cell-based, fluorescence readout | HEK293 GalR3-CNG cAMP membrane potential fluorescence; galR3 body fused to GalR1 C-terminus | Galanin receptor type 3 (Homo sapiens), O60755 | AID 651719, 2012 | 360,000 compounds, 0.44% hits | inhibition, % at 3 µM;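 active = inhibition above the screen-wide average plus 3 SD, cut at about 13% in these data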;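 note: forskolin and galanin both at EC90 stimulate the cells; cAMP rise reported by CNG channel membrane potential dye signal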
Calb FLC: C. albicans growth inhibition with fluconazole, primary screen, CaCi-2 strain, Alamar Blue fluorescence. C. albicans CaCi-2 (fluconazole-resistant clinical isolate) + fluconazole, 48 h. growth inhibition, % (concentration not given with the values). 300,000 compounds, 0.57% hits. AID 1979, 2009;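 active = growth inhibition above about 58% in most replicates, limit read from the data, passing the limit was not always enough; inconclusive = exactly half the replicates above a set limit; inactive = most replicates below a set limit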;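 note: all wells also contain fluconazole at 8 µg/ml as a sub-toxic cotreatment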
MC4R antagonist: MC4R antagonists of cAMP signaling, primary screen, cell-based, TR-FRET, antagonist arm of biased-ligand search. MC4R-expressing cells, MTII-stimulated cAMP, LANCE TR-FRET. AID 540295, 2011. inhibition, % at 6.5 µM. 360,000 compounds, 0.48% hits;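 active = inhibition above its plate's cutoff, the mean of tested wells on that plate plus 3 SD, cut at about 29% in these data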
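material = U2OS cells stably expressing human melanocortin 4 receptor (MC4R) | also added = Melanotan II challenge | dosing = single nominal compound dose of 6.5 µM | detection = TR-FRET with Eu-cAMP and labeled anti-cAMP, 671 nm | replication = singlicate | timing = compound 30 min, challenge 1 h, detection 1 h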
H9c2 TAG conf: triacylglycerol accumulation inhibitors, retest, confirmation, cell-based, single concentration, Nile Red fluorescence, H9c2; AID 651629, 2012; shares compounds with H9c2 TAG inh; inhibition, % at 12.5 µM; H9c2 lipid accumulation; cells loaded with 200 µM oleic acid; 990 compounds, 71% hits;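 active = mean inhibition across replicates of 40% or more; inactive = mean inhibition below 40%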
Each line names hits and unclear results; the compound was inactive in the other large screens (follow-up assays come after a bar, where shown). Rows were chosen to be rich in hits. Some 2.9% of all compounds tested hit in one or more screens of this group.

CCOc1ccc(NC(=O)C2CCCN(S(=O)(=O)c3ccc4c(c3)C(C)(C)C(=O)N4C)C2)cc1 (stereo not given)	none (no result: Efflux pump mplx, Calb FLC)
CCCCOCCCNC(=O)C[C@H]1C[C@@]2(C(=O)OC)C(=C[C@H](C3CCCC3)O[C@@H]2C)N(Cc2ccccc2)C1=O	none (no result: Efflux pump mplx, MC4R barr agon, H9c2 TAG inh, Calb FLC, MC4R antagonist)
O=C(CN1CCN(C(=O)CNC(=O)c2ccc(N3CCCC3=O)cc2)CC1)Nc1cccc(F)c1	none (no result: Efflux pump mplx, Calb FLC)
CCCCn1c(N)c(N(CC(C)C)C(=O)CN2C(=O)C3CCCCC3C2=O)c(=O)[nH]c1=O (stereo not given)	none
CN1CCCCC(NC(=O)c2ccc(C#N)cc2)C1=O (stereo not given)	none (no result: Efflux pump mplx, MC4R barr agon, H9c2 TAG inh, Calb FLC, MC4R antagonist)
COc1cc(NC(=O)c2cc([N+](=O)[O-])ccc2NC(=O)CN2CCN(c3ccccn3)CC2)cc(OC)c1	H9c2 TAG inh 59.8, Calb FLC inconclusive | H9c2 TAG conf 79.4
CC(=O)NC(c1cccc([N+](=O)[O-])c1)c1ccc2cccnc2c1O (stereo not given)	none (no result: H9c2 TAG inh)
COC(=O)C[C@H]1C=C[C@H](NC(=O)Nc2ccccc2OC)[C@@H](CO)O1	none (no result: Efflux pump mplx, MC4R barr agon, H9c2 TAG inh, Calb FLC, MC4R antagonist)
O=C(Nc1nccs1)c1ccc(Cl)nc1	none (no result: H9c2 TAG inh)
CCCC1NC(=O)c2cccnc2-n2c1nc1ccc(OC)cc1c2=O (stereo not given)	none (no result: Efflux pump mplx, Calb FLC)
O=C(CCCN1C(=O)/C(=C\c2cccs2)SC1=S)NNC(=O)c1ccncc1	none (no result: H9c2 TAG inh)
COc1cc(-c2ccc3oc(-c4cccc(C)c4)c(C#CC4(O)CCCCC4)c3c2)cc(OC)c1OC	H9c2 TAG inh 51 (no result: Calb FLC) | H9c2 TAG conf 53
CC(C)(C)Cc1c(-c2ccco2)nc2ccc(Cl)cn12	none (no result: Efflux pump mplx, MC4R barr agon, H9c2 TAG inh, Calb FLC, MC4R antagonist)
O=C(C[C@H]1C[C@H](C(=O)N2CCOCC2)[C@@]2(CCC3CCCC3)c3[nH]c4ccc(Cl)cc4c3CCN2C1=O)NCC12CC3CC(CC(C3)C1)C2	H9c2 TAG inh 69.1 (no result: Calb FLC) | H9c2 TAG conf 63.2
Cc1ccc(NC(=S)N/N=C/c2c(C)[nH]c3ccccc23)cc1	Calb FLC inconclusive
CCN(CC)S(=O)(=O)c1ccc(N2CCOCC2)c(NC(=O)c2ccc(F)cc2)c1	none (no result: H9c2 TAG inh)
COC(=O)c1sc2nc(C)cc(C)c2c1N	none
c1ccc(-c2nc(N3CCOCC3)cc(N3CCOCC3)n2)cc1	H9c2 TAG inh 51 | H9c2 TAG conf 54
O=C(Nc1ccc(-c2csc(Nc3cccc(C(F)(F)F)c3)n2)cc1)c1ccccc1	H9c2 TAG inh 51 | H9c2 TAG conf 63
CC(=O)Nc1ccc(S(=O)(=O)Oc2cccc(N3C(=O)C4CC=CCC4C3=O)c2)cc1 (stereo not given)	none
O=C1COc2ccc(C(=O)CSc3nc4ccccc4c(=O)n3-c3ccc(Cl)c(Cl)c3)cc2N1	H9c2 TAG inh 61 | H9c2 TAG conf 66
CCN1CCN(c2cc(C)c3cc(NC(=O)c4ccc(Br)o4)ccc3n2)CC1	H9c2 TAG inh 58 | H9c2 TAG conf inactive
Cc1ccccc1-c1cccc([C@@H]2C[C@H]3[C@H](CON3C)CN2S(=O)(=O)c2ccccc2C)c1	none (no result: Efflux pump mplx, Calb FLC)
COc1ccc2[nH]c3c(c2c1)CCN1C(=O)C(CC(=O)NCC24CC5CC(CC(C5)C2)C4)C[C@H](C(=O)N2CCOCC2)[C@@]31CCC1CCCC1 (stereo not given in full)	H9c2 TAG inh 71.9 (no result: Calb FLC) | H9c2 TAG conf 72.9
O=C(/C=C/Sc1ccc(C(F)(F)F)cn1)c1ccccc1	H9c2 TAG inh 50 | H9c2 TAG conf 45
COc1cc(-c2cc(C(=O)Nc3cccc(C(C)=O)c3)c3ccccc3n2)cc(OC)c1OC	none (no result: H9c2 TAG inh)
CCc1nn2c(N3CCOCC3)cc(C)nc2c1-c1ccc(F)cc1	H9c2 TAG inh 70.1 | H9c2 TAG conf 63.9
